Seven compounds from ChEMBL document CHEMBL1148393, “SAR studies of dihydro-beta-agarofuran sesquiterpenes as inhibitors of the multidrug-resistance phenotype in a Leishmania tropica line overexpressing a P-glycoprotein-like transporter” (J Med Chem, 2004) can be followed below.

Where only a bound is given, the exact number is not on record here.

What is called inhibition is the percentage by which the read-out fell short of the control. A word on the IC50: it is the concentration at which inhibition is half-maximal.

The subject of test [1] is Leishmania tropica. Put plainly: Percentage of growth inhibition of multidrug resistance Leishmania tropica Lines at 15 uM. It counts as functional. The gist of the method:
(§1)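 Log-phase MDR promastigotes were plated at 3 × 10⁵ cells/well in RPMI 1640-modified medium with 20% FBS and 150 µM DNM. Sesquiterpenes (DMSO stocks diluted in medium) were added and cells kept 72 h at 28 °C. MTT was added for 4 h, formazan dissolved in 20% SDS and A540 read. Growth inhibition is relative to DNM-treated controls without modulator.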

The subject of test [2] is Leishmania tropica. The test is described as follows: Percentage of growth inhibition of multidrug resistance Leishmania tropica Lines at 1 uM. It counts as functional. In outline:
as §1

Test [3] has as its system Leishmania tropica. The test is described as follows: Percentage of growth inhibition of multidrug resistance Leishmania tropica Lines at 3 uM. It counts as functional. In outline:
as §1

Test [4] relates to Leishmania tropica. The test is described as follows: Percentage of growth inhibition of multidrug resistance Leishmania tropica Lines at 7 uM; Value ranges from 0 to 6%. It counts as functional. In outline: as §1
Test [5] concerns Leishmania tropica. Put plainly: Percent growth inhibition of wild type Leishmania tropica at 1 uM. It counts as functional. The gist of the method:
(§2)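 Intrinsic toxicity on the wild-type L. tropica LRC clone, with no DNM present. Log-phase promastigotes were plated at 3 × 10⁵ cells/well in RPMI 1640-modified medium with 20% FBS, with sesquiterpene diluted from DMSO stocks, for 72 h at 28 °C. MTT was added for 4 h, then 20% SDS, and A540 read. Percent growth inhibition is taken against untreated control absorbance.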

In test [6] the test system is Leishmania tropica. The test is described as follows: (§3) Percentage of growth inhibition of wild type Leishmania tropica lines at 15 uM. It counts as functional. In outline:
as §2

Test [7] deals with Leishmania tropica. The test is described as follows: Percentage of growth inhibition of wild type Leishmania tropica lines at 7 uM; Value ranges from 0 to 6%. It counts as functional. The gist of the method:
as §2

The subject of test [8] is Leishmania tropica. Put plainly: Percentage of growth inhibition of wild type Leishmania tropica lines at 3 uM; Value ranges from 0 to 6%. It counts as functional. In outline:
as §2

Test [9] concerns Leishmania tropica. The test is described as follows: Ratio of IC50 of the multidrug resistance Leishmania tropica Line to that of IC50 of the wild type line at 15 uM. It counts as functional. The gist of the method:
(§4)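 Resistance index is the DNM IC50 in the MDR L. tropica line divided by the DNM IC50 in the wild-type line. MDR IC50s were obtained with sesquiterpene at 7 or 15 µM. Growth was read by 72 h MTT assay at 28 °C. Data are from three independent experiments.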

Test [10] has as its system Leishmania tropica. The test is described as follows: Ratio of IC50 of the multidrug resistance Leishmania tropica Line to that of IC50 of the wild type line at 7 uM. It counts as functional. In outline: as §4
For test [11], the system named is Leishmania tropica. Put plainly: Percentage of growth inhibition of multidrug resistance Leishmania tropica Lines at 1 uM. It counts as functional. The gist of the method:
as §1

Test [12] concerns Leishmania tropica. Put plainly: Percentage of growth inhibition of multidrug resistance Leishmania tropica Lines at 3 uM. It counts as functional. In outline: as §1
Test [13] deals with Leishmania tropica. Put plainly: Percentage of growth inhibition of multidrug resistance Leishmania tropica Lines at 7 uM. It counts as functional. The gist of the method:
as §1

Test [14] relates to Leishmania tropica. Put plainly: Percentage of growth inhibition of wild type Leishmania tropica Lines at 3 uM. It counts as functional. The gist of the method:
as §2

In test [15] the test system is Leishmania tropica. The test is described as follows: Percentage of growth inhibition of wild type Leishmania tropica Lines at 7 uM. It counts as functional. The gist of the method:
(§5)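 WT L. tropica LRC-strain promastigotes (log phase, RPMI 1640-modified medium + 20% heat-inactivated FBS, 28 °C) seeded at 3 × 10⁵ cells/well and exposed without DNM to sesquiterpenes diluted from DMSO stocks. After 72 h at 28 °C, MTT (5 mg/mL in PBS) was added for 4 h, formazan dissolved in 20% SDS, A540 read. Growth inhibition (%) calculated relative to untreated control absorbance.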

Test [16] has as its system Leishmania tropica. The description is as §3. It counts as functional. In outline: as §5
The source holds these as a separate data set.

For test [17], the system named is Leishmania tropica. The test is described as follows: Concentration required to inhibit the growth of multidrug resistance Leishmania tropica Line in the presence of DNM at 15 uM. It counts as functional, organism-based.
For test [18], the system named is Leishmania tropica. Put plainly: Concentration required to inhibit the growth of multidrug resistance Leishmania tropica Line in the presence of DNM at 7 uM. It counts as functional, organism-based.
The test system of test [19] is Leishmania tropica. The test is described as follows: Percentage of growth inhibition of multidrug resistance Leishmania tropica Lines at 15 uM; Value ranges from 0 to 6%. It counts as functional. In outline:
as §1

Test [20] deals with Leishmania tropica. The test is described as follows: Percentage of growth inhibition of wild type Leishmania tropica Lines at 7 uM. It counts as functional. In outline: as §2
For test [21], the system named is Leishmania tropica. Put plainly: Percentage of growth inhibition of wild type Leishmania tropica Lines at 3 uM. It counts as functional. In outline:
as §5

Consider `COc1ccc(C(=O)O[C@@H]2C3C[C@H](OC(=O)c4ccco4)[C@]4(C)[C@@H](OC(C)=O)[C@@H](OC(=O)c5ccccc5)C[C@](C)(O)C24OC3(C)C)cc1` (stereo partly drawn), for which the inhibition at 15 µM in test [1] is 11.8%; in [6], under 6%. For the same compound, the inhibition at 1 µM in test [2] and in test [5] was under 6% throughout. Besides, the inhibition at 3 µM in test [3] and in test [8] was 6% throughout. Besides, the inhibition at 7 µM in [4] and in [7] was 6% each time.
Take `CC(=O)O[C@H]1C[C@](C)(O)C23OC(C)(C)C(C[C@H](OC(=O)c4ccco4)[C@]2(C)[C@H]1OC(C)=O)[C@H]3OC(=O)c1ccco1` (stereo partly drawn): the figures for the RI in [9] and in [10] were 2.3 and 7.8, respectively. The inhibition at 15 µM in [1] was 94.4%; in test [16], 15.2%. For the same compound, the inhibition at 1 µM is 24.5% in test [11] and under 6% in test [5]. The inhibition at 3 µM in [12] is 83.5%; in [14], under 6%. Further, the inhibition at 7 µM is 90.9% in test [13] and 9.7% in [15]. In addition, the IC50 in test [17] was 9 µM; in test [18], 30 µM.
For `CC(=O)O[C@@H]1C2C[C@H](OC(=O)c3ccco3)[C@]3(C)[C@@H](OC(C)=O)[C@@H](OC(=O)c4ccco4)C[C@](C)(O)C13OC2(C)C` (stereo partly drawn), the inhibition at 15 µM in test [19] is 6%; in [6] it was under 6%. In addition, the inhibition at 1 µM in test [2] and in test [5] was under 6% each time. Moreover, the inhibition at 3 µM in test [3] is 6%; in test [14], under 6%. Moreover, the inhibition at 7 µM is 6% in test [4] and under 6% in test [20].
As to `CC(=O)O[C@H]1[C@@H](OC(=O)c2ccccc2)C[C@](C)(O)C23OC(C)(C)C(C[C@H](OC(=O)c4ccco4)[C@]12C)[C@H]3OC(=O)c1ccc([N+](=O)[O-])cc1` (stereo partly drawn), the inhibition at 15 µM in test [1] is 51.1%; in test [16] it was 10.8%. The inhibition at 1 µM in test [11] is 6.4%; in test [5], under 6%. Moreover, the inhibition at 3 µM in test [12] was determined as 13.5%; in [8], 6%. The results for the inhibition at 7 µM in test [13] and in test [7] were 26.4% and 6%, respectively.
As for `CC(=O)OC[C@@]12[C@@H](OC(C)=O)[C@@H](OC(C)=O)[C@@H]3OC(=O)[C@H](C)[C@@H](C)c4ncccc4C(=O)OC[C@@]4(C)OC1([C@H](OC(C)=O)C4[C@H](OC(C)=O)[C@@H]2OC(C)=O)[C@@]3(C)O`, the inhibition at 15 µM is 6% in test [19] and under 6% in [6]. Besides, the inhibition at 1 µM in test [2] and in test [5] was under 6% each time. In addition, the inhibition at 3 µM in [3] and in test [14] was under 6% throughout. Also, the results for the inhibition at 7 µM in [4] and in test [20] were 6% and under 6%, respectively.
For `CC(=O)OC[C@]12[C@@H](OC(=O)c3ccccc3)CC3[C@@H](OC(=O)c4ccccc4)C1(OC3(C)C)[C@@](C)(O)C[C@H](OC(C)=O)[C@@H]2OC(C)=O` (stereo partly drawn), the RI worked out at 5.2 in test [9] and 10.2 in test [10]. The figures for the inhibition at 15 µM in test [1] and in test [16] were 90.9% and 15.2%, respectively. Also, the inhibition at 1 µM in test [11] is 18%; in [5], under 6%. For the same compound, the inhibition at 3 µM came out at 77.5% in [12] and 6.9% in test [21]. In addition, the inhibition at 7 µM in test [13] was 89.9%; in test [15], 11%. The values for the IC50 in test [17] and in test [18] were 20 µM and 39 µM, respectively.
On to `CC(=O)OC[C@]12[C@@H](OC(=O)c3ccco3)CC3[C@@H](OC(=O)c4ccco4)C1(OC3(C)C)[C@@](C)(O)C[C@H](OC(C)=O)[C@@H]2OC(C)=O` (stereo partly drawn), for which the RI in [9] is on record as 2.9; in [10], 8.7. For the same compound, the inhibition at 15 µM was 94.3% in [1] and 7.2% in [16]. For the same compound, the inhibition at 1 µM in test [11] was 25.7%; in test [5], under 6%. Also, the inhibition at 3 µM in [12] is 79.6%; in test [14], under 6%. Moreover, the inhibition at 7 µM was 89.5% in test [13] and under 6% in test [20]. In addition, the half-maximal inhibitory concentration (IC50) in test [17] came out at 11 µM; in test [18], 33.3 µM.
